Experimental data: ChEMBL document CHEMBL3804796, “Discovery of Novel 3,3-Disubstituted Piperidines as Orally Bioavailable, Potent, and Efficacious HDM2-p53 Inhibitors” (ACS Med Chem Lett, 2016)
Activity calls are given as the source filed them. The calls are words filed in the database; no cut-off is given here.

Columns and labels:
UACC-62 = assay: Antiproliferative activity against human UACC62 cells expressing wild type p53 after 72 hrs by CellTitre-Glo assay; format: functional, cell-based
Procedure, shortened: (§1)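 Cell lines exposed to compound for 72 h; viability read by CellTiter-Glo and IC50 derived. p53 coding-region mutation status of each line established by direct sequencing.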

LOX IMVI = assay: Antiproliferative activity against human LOXIMVI cells expressing wild type p53 after 72 hrs by CellTitre-Glo assay; format: functional, cell-based; procedure, shortened: as §1
A549 [1] = assay: Antitumor activity against human A549 cells xenografted in nude mouse assessed as tumor growth inhibition at 100 mg/kg, po qd administered with cycle of 3 days on, 4 days off for 30 days coadministered with 20 mg/kg, ip once weekly paclitaxel relative to control; format: functional
Procedure, shortened: (§2)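 Mice bearing A549 NSCLC xenografts. The test agent was given orally, either daily or intermittently (daily for 3 days, then 4 days off). Paclitaxel was given at 20 mg/kg ip weekly, alone or in combination. Read-out was tumor growth inhibition.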

[2] = Antiproliferative activity against human HCT116 cells expressing wild type p53 after 72 hrs by CellTitre-Glo assay; format: functional, cell-based; settings: HCT-116, 72 h
Procedure, shortened: (§3)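 Cancer cell lines of known p53 coding-region status (checked by direct sequencing) were exposed to the compound for 72 h. Viability was read with CellTiter-Glo, and the IC50 was taken from these readings.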

SK-UT-1 = assay: Antiproliferative activity against human SK-UT-1 cells harboring mutant p53 after 72 hrs by CellTitre-Glo assay; format: functional, cell-based; settings: SK-UT-1, 72 h; procedure, shortened: as §3
SJSA-1 [3] = assay: Induction of apoptosis in human SJSA1 cells assessed as caspase 3/7 activation; format: functional, cell-based
SJSA-1 [4] = assay: Selectivity ratio of IC50 for human SK-UT-1 cells harboring mutant p53 to IC50 for human SJSA1 cells expressing wild type p53; format: functional
Procedure, shortened: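 Ratio of two IC50s, each from a 72 h CellTiter-Glo viability assay. p53 coding-region status was confirmed by direct sequencing. The ratio is p53-mutant (SK-UT-1) or p53-null (H1299) IC50 divided by wild-type p53 (SJSA-1 or HCT116) IC50.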

[5] = Intrinsic clearance in human liver microsomes; format: ADME; settings: read-out: CLH
Mus musculus = assay: Dose normalized AUC (0 to 24 hrs) in mouse at 1 mg/kg, po administered as single dose; format: ADME, organism-based; settings: in vivo
Procedure, shortened: (§4)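 Single oral dose of 1 mg/kg. Vehicle was 20% HPBCD for mouse and 0.4% HPMC for dog and monkey. Plasma AUC over 0–24 h, dose-normalized, reported in μM·h.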

Rhesus monkey = assay: Dose normalized AUC (0 to 24 hrs) in monkey at 1 mg/kg, po administered as single dose; format: ADME, organism-based, Macaca mulatta; settings: in vivo; procedure, shortened: as §4
[6] = Clearance in mouse at 2 mg/kg, iv; format: ADME, organism-based; settings: in vivo
[7] = Clearance in dog at 1 mg/kg, iv; format: ADME, organism-based, Canis lupus familiaris; settings: in vivo
Cytochrome P450 3A4 [8] = biological target: T1, Cytochrome P450 3A4 (Homo sapiens, UniProt P08684); assay: Inhibition of CYP3A4 (unknown origin); format: ADME
Cytochrome P450 2D6 = Cytochrome P450 2D6 (Homo sapiens, UniProt P10635); assay: Inhibition of CYP2D6 (unknown origin); format: ADME
Cytochrome P450 2C8 = Cytochrome P450 2C8 (Homo sapiens, UniProt P10632); assay: Inhibition of CYP2C8 (unknown origin); format: ADME
Cytochrome P450 2C9 = Cytochrome P450 2C9 (Homo sapiens, UniProt P11712); assay: Inhibition of CYP2C9 (unknown origin); format: ADME
[9] = Fraction unbound in human plasma; format: ADME, cell-free
[10] = Fraction unbound in monkey plasma; format: ADME, cell-free, Macaca mulatta; settings: rhesus monkey
hERG (KCNH2) = hERG (KCNH2) (Homo sapiens, UniProt Q12809); assay: Inhibition of human ERG at 6 uM relative to control
Procedure, shortened: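 hERG inhibition measured by voltage clamp at 6 μM compound.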

Cytochrome P450 3A4 [11] = biological target: T1, Cytochrome P450 3A4; assay: Time dependent inhibition of CYP3A4 (unknown origin); format: ADME
[12] = Antitumor activity against human SJSA1 cells xenografted in nude mouse assessed as tumor growth inhibition at 200 mg/kg, po qd continuously for 30 days relative to control; format: functional; settings: SJSA-1, po, 720 h, read-out: TGI
Procedure, shortened: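 Nude mice bearing SJSA-1 osteosarcoma xenografts, n = 5 per group. Oral dosing in 20% HPBCD, given either intermittently (daily, 3 days on/4 days off) or continuously daily. Body weight was monitored against a vehicle control group.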

SJSA-1 [13] = assay: Antitumor activity against human SJSA1 cells xenografted in nude mouse assessed as tumor growth inhibition at 100 mg/kg, po qd continuously for 30 days; format: functional, organism-based
Procedure, shortened: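 Nude mice bearing SJSA-1 osteosarcoma xenografts, 5 per group, dosed orally in 20% HPBCD. Schedules were either continuous daily or intermittent (3 days on, 4 days off), at 100 and 200 mpk. Tumor volume and body weight followed against a vehicle control group.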

A549 [14] = assay: Antitumor activity against human A549 cells xenografted in nude mouse assessed as tumor growth inhibition at 100 mg/kg, po qd administered with cycle of 3 days on, 4 days off for 30 days relative to control; format: functional; settings: read-out: TGI; procedure, shortened: as §2
A2780 [15] = assay: Antitumor activity against human A2780 cells xenografted in nude mouse harboring wild type p53 assessed as tumor growth inhibition at 50 mg/kg, po bid continuously for 15 days relative to control; format: functional; settings: 360 h, read-out: TGI
Procedure, shortened: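 Wild-type p53 mice bearing A2780 ovarian xenografts. The test agent was given at 50 mg/kg orally twice daily, continuously. Docetaxel was given at 40 mg/kg ip weekly, twice in total. Each was given alone and in combination. Read-out was tumor growth inhibition.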

ACHN = assay: Antiproliferative activity against human ACHN cells expressing wild type p53 after 72 hrs by CellTitre-Glo assay; format: functional, cell-based; procedure, shortened: as §1
A498 = assay: Antiproliferative activity against human A498 cells expressing wild type p53 after 72 hrs by CellTitre-Glo assay; format: functional, cell-based; procedure, shortened: as §1
CAKI-1 = assay: Antiproliferative activity against human Caki1 cells expressing wild type p53 after 72 hrs by CellTitre-Glo assay; format: functional, cell-based; procedure, shortened: as §1
LNCaP = assay: Antiproliferative activity against human LNCAP cells expressing wild type p53 after 72 hrs by CellTitre-Glo assay; format: functional, cell-based; procedure, shortened: as §1
A2780 [16] = assay: Antiproliferative activity against human A2780 cells expressing wild type p53 after 72 hrs by CellTitre-Glo assay; format: functional, cell-based; procedure, shortened: as §1
DOHH-2 = assay: Antiproliferative activity against human DOHH2 cells expressing wild type p53 after 72 hrs by CellTitre-Glo assay; format: functional, cell-based; procedure, shortened: as §1
Daudi = assay: Antiproliferative activity against human Daudi cells expressing wild type p53 after 72 hrs by CellTitre-Glo assay; format: functional, cell-based; procedure, shortened: as §1
MOLT-3 = assay: Antiproliferative activity against human MOLT3 cells expressing wild type p53 after 72 hrs by CellTitre-Glo assay; format: functional, cell-based; procedure, shortened: as §1
CESS = assay: Antiproliferative activity against human CESS cells expressing wild type p53 after 72 hrs by CellTitre-Glo assay; format: functional, cell-based; procedure, shortened: as §1
CMLT1 = assay: Antiproliferative activity against human CMLT1 cells expressing wild type p53 after 72 hrs by CellTitre-Glo assay; format: functional, cell-based; procedure, shortened: as §1
MOLM-13 = assay: Antiproliferative activity against human MOLM13 cells expressing wild type p53 after 72 hrs by CellTitre-Glo assay; format: functional, cell-based; procedure, shortened: as §1
NALM-6 = assay: Antiproliferative activity against human NALM6 cells expressing wild type p53 after 72 hrs by CellTitre-Glo assay; format: functional, cell-based; procedure, shortened: as §1
SR = assay: Antiproliferative activity against human SR cells expressing wild type p53 after 72 hrs by CellTitre-Glo assay; format: functional, cell-based; procedure, shortened: as §1

T1 sequence (P08684 whole entry): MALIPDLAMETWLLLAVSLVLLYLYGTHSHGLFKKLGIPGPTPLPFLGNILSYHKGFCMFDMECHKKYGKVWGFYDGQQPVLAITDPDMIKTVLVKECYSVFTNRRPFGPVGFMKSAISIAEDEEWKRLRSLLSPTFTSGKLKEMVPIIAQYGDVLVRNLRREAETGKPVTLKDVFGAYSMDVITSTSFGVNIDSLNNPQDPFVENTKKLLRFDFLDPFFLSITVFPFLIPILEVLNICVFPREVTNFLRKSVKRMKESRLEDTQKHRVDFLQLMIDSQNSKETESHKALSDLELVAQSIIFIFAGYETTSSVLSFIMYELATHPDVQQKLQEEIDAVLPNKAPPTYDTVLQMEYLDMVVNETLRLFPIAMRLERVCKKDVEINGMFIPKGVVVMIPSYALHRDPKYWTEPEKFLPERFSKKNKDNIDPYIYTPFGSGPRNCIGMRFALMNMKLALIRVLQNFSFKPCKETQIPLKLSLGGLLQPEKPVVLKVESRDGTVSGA
Sequence of Cytochrome P450 2D6 (P10635 whole entry): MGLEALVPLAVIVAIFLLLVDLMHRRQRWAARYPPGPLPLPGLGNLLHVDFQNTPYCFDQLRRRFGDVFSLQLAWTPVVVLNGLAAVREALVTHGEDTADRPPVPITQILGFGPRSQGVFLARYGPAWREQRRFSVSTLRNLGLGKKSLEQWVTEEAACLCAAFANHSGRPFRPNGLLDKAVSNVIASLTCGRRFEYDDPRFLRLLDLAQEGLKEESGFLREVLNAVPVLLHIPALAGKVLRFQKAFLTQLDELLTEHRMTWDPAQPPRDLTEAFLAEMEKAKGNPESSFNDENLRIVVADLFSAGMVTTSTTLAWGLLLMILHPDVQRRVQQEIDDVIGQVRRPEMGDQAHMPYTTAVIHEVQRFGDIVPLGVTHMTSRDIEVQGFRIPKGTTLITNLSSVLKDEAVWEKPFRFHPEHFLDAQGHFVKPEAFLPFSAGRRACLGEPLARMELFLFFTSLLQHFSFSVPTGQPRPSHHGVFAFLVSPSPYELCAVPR
Sequence of Cytochrome P450 2C9 (P11712 whole entry): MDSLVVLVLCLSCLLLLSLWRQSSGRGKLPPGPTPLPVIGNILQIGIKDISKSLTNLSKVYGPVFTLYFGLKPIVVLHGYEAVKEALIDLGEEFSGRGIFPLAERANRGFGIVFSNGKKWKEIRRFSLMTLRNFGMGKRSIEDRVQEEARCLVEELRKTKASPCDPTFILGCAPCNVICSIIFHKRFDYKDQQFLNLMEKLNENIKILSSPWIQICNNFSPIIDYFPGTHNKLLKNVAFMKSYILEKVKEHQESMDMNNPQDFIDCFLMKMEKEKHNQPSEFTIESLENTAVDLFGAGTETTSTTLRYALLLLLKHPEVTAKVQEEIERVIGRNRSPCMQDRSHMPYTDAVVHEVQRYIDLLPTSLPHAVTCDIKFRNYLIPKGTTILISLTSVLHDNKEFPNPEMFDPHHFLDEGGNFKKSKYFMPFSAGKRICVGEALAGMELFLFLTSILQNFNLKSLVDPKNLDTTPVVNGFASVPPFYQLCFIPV
Sequence of hERG (KCNH2) (Q12809 whole entry): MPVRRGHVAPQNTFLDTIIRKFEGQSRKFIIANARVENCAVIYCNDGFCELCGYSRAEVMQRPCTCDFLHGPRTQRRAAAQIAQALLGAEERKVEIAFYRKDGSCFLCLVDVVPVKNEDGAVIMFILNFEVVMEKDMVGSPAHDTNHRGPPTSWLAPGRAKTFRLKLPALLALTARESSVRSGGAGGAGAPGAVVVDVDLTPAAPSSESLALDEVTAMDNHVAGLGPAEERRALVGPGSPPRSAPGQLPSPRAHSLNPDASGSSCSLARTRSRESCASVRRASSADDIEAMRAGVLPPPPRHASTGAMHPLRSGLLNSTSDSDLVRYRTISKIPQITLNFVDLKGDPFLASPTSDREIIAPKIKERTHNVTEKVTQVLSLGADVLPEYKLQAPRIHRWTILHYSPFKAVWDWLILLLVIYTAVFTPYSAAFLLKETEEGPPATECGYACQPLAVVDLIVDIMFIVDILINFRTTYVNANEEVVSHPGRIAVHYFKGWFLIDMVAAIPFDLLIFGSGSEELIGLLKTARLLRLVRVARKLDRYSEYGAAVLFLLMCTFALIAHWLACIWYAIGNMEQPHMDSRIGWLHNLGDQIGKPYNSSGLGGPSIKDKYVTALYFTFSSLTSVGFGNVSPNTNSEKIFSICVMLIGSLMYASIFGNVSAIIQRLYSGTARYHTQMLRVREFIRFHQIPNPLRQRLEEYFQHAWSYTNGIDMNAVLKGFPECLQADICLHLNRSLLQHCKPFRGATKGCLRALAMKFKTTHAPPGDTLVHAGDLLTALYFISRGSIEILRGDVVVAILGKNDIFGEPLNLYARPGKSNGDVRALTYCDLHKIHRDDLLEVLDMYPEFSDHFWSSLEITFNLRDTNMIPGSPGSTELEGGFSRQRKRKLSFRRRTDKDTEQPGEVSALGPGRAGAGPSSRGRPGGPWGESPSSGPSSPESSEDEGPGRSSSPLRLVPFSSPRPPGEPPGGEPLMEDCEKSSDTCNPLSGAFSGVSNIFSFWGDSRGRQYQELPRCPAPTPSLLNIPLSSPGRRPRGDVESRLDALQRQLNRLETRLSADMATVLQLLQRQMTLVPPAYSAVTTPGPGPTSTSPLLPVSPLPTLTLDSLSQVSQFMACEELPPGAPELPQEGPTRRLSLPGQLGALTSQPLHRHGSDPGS
Sequence of Cytochrome P450 2C8 (P10632 whole entry): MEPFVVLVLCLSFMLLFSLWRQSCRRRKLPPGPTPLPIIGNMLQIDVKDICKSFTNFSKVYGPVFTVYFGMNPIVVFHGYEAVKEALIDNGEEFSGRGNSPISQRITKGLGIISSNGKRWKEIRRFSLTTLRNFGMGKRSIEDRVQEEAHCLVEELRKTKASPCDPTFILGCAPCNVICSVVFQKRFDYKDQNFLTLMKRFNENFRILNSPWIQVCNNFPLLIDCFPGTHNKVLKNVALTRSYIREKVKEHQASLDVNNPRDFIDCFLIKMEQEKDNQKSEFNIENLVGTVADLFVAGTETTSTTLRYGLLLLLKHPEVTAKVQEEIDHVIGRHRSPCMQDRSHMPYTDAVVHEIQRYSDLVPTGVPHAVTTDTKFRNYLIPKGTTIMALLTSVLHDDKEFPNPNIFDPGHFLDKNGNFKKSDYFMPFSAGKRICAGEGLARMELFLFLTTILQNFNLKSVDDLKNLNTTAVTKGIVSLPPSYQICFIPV

## CCC[C@H]1N(C(=O)c2cnccc2C(F)(F)F)CCC[C@@]1(Oc1csc(C(F)(F)F)c1)C(=O)N1CCN(c2ccccc2OCCCC(=O)O)CC1
UACC-62
  Activity: Active
LOX IMVI
  Activity: Active
A549 [1]
  TGI: 85%
[2]
  IC50: 0.18 µM
SK-UT-1
  IC50: > 50 µM
SJSA-1 [3]
  IC50: 0.09 µM
SJSA-1 [4]
  Ratio IC50: >500
[5]
  CLint scaled: 3 mL/min/kg
Mus musculus
  AUC/dose: 0.1 µM·h
Rhesus monkey
  AUC/dose: 0.2 µM·h
[6]
  clearance: 133 mL/min/kg
[7]
  clearance: 4.1 mL/min/kg
Cytochrome P450 3A4 [8]
  IC50: > 50 µM
Cytochrome P450 2D6
  IC50: > 50 µM
Cytochrome P450 2C8
  IC50: > 50 µM
Cytochrome P450 2C9
  IC50: > 50 µM
[9]
  fraction unbound: 0.04
[10]
  fraction unbound: 0.05
hERG (KCNH2)
  inhibition at 6 µM: 20%
Cytochrome P450 3A4 [11]
  TDI: Active
[12]
  inhibition in vivo at 200 mg/kg: 60%
SJSA-1 [13]
  TGI: Active
A549 [14]
  inhibition in vivo at 100 mg/kg: 27%
A2780 [15]
  inhibition in vivo at 50 mg/kg: 41%
ACHN
  Activity: Active
A498
  Activity: Active
CAKI-1
  Activity: Active
LNCaP
  Activity: Active
A2780 [16]
  Activity: Active
DOHH-2
  Activity: Active
Daudi
  Activity: Active
MOLT-3
  Activity: Active
CESS
  Activity: Active
CMLT1
  Activity: Active
MOLM-13
  Activity: Active
NALM-6
  Activity: Active
SR
  Activity: Active
